44 compounds from ChEMBL document CHEMBL1142707, “Bisaryloxime ethers as potent inhibitors of transthyretin amyloid fibril formation” (J Med Chem, 2005) can be followed below.

In this test the target is Transthyretin (Homo sapiens) (UniProt P02766). The experiment in a line: Percentage of WT-TTR (3.6 uM) amyloid fibril formation at pH 4.4 upon incubation with the compound (7.2 uM). Put shortly:
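WT-TTR (7.2 µM, 0.4 mg/mL) in 10 mM phosphate pH 7.2, 100 mM KCl, 1 mM EDTA was preincubated 30 min at 37 °C with inhibitor added from a 1.44 mM DMSO stock. An equal volume of 200 mM acetate pH 4.2 brought the sample to pH 4.4 (3.6 µM TTR, 7.2 µM compound final). Left 72 h at 37 °C, vortexed, turbidity read at 350 and 400 or 500 nm. Run in duplicate or triplicate.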
Compound `O=C(O)c1ccc(/C=N/Oc2ccc(C(=O)O)cc2)cc1` displayed a Formation of 46%.

With `O=C(O)c1ccc(O/N=C/c2cccc(C(=O)O)c2)cc1`, the Formation is 13%. For `FC(F)(F)c1ccccc1O/N=C/c1c(Cl)cccc1Cl`, the Formation is 15%.

For `FC(F)(F)c1ccc(/C=N/Oc2cccc(C(F)(F)F)c2)cc1`, the Formation is 93%.

`FC(F)(F)c1ccccc1/C=N/Oc1cc(Cl)cc(Cl)c1` registered a Formation of 32%.

The compound `O=C(O)c1ccccc1O/N=C/c1ccccc1` had a Formation of 91%.

Compound `O=C(O)c1ccccc1O/N=C/c1ccccc1C(F)(F)F` gave a Formation of 34%. The value for `FC(F)(F)c1cccc(/C=N/Oc2cc(Cl)cc(Cl)c2)c1` was 55%.

For the compound `Clc1cccc(Cl)c1/C=N/Oc1ccccc1`, the Formation turned out to be 63%. The value for `Fc1cc(F)cc(O/N=C/c2ccccc2)c1` was 87%; that for `FC(F)(F)c1ccccc1O/N=C/c1ccccc1` was 56%; that for `O=C(O)c1cccc(/C=N/Oc2ccccc2C(=O)O)c1` was 87%. On to `O=C(O)c1ccc(/C=N/Oc2ccccc2C(=O)O)cc1`, for which the Formation is 87%. `Fc1cc(F)cc(O/N=C/c2cc(Cl)cc(Cl)c2)c1` returned a Formation of 90%. Regarding `O=C(O)c1ccc(/C=N/Oc2ccccc2)cc1`, the Formation came out at 77%. With `FC(F)(F)c1cccc(O/N=C/c2cc(Cl)cc(Cl)c2)c1`, the Formation was determined as 72%. Take `FC(F)(F)c1cccc(O/N=C/c2ccccc2)c1`: the Formation was determined as 83%. `O=C(O)c1ccc(O/N=C/c2ccccc2C(=O)O)cc1`: the Formation was found to be 97%.

`Fc1cc(F)cc(/C=N/Oc2ccccc2C(F)(F)F)c1` displayed a Formation of 75%. In turn, `Fc1cc(F)cc(/C=N/Oc2cc(F)cc(F)c2)c1` gave a Formation of 94%.

`Fc1cc(F)cc(/C=N/Oc2cccc(C(F)(F)F)c2)c1` had a Formation of 88%.

Turning to `C(=N\Oc1ccccc1)/c1ccccc1`, the Formation was found to be 96%.

Turning to `O=C(O)c1ccc(O/N=C/c2cccc(C(F)(F)F)c2)cc1`, the Formation amounted to 50%.

As for `O=C(O)c1cccc(O/N=C/c2ccccc2)c1`, the Formation was determined as 50%. On to `Clc1cc(Cl)cc(O/N=C/c2c(Cl)cccc2Cl)c1`, for which the Formation amounted to 62%. Next, `FC(F)(F)c1ccccc1/C=N/Oc1ccccc1`: 65%; `O=C(O)c1ccccc1/C=N/Oc1ccccc1`: 91%.

`O=C(O)c1cccc(O/N=C/c2cccc(C(F)(F)F)c2)c1` displayed a Formation of 27%. In turn, `Clc1cc(Cl)cc(O/N=C/c2ccccc2)c1` came in with a Formation of 39%. On to `O=C(O)c1ccc(O/N=C/c2ccccc2)cc1`, for which the Formation stood at 32%.

`O=C(O)c1ccccc1/C=N/Oc1ccccc1C(F)(F)F` had a Formation of 75%. Turning to `O=C(O)c1cccc(/C=N/Oc2cccc(C(=O)O)c2)c1`, the Formation is 15%. In the case of `FC(F)(F)c1ccccc1O/N=C/c1cc(Cl)cc(Cl)c1`, the Formation turned out to be 33%. Next, `FC(F)(F)c1ccc(/C=N/Oc2ccccc2C(F)(F)F)cc1`: 81%.

As to `Fc1cc(F)cc(/C=N/Oc2cc(Cl)cc(Cl)c2)c1`, the Formation turned out to be 61%.

Compound `O=C(O)c1cccc(/C=N/Oc2ccccc2)c1` returned a Formation of 79%. In the case of `Clc1cc(Cl)cc(/C=N/Oc2cc(Cl)cc(Cl)c2)c1`, the Formation is 63%. In turn, `Fc1cc(F)cc(O/N=C/c2ccccc2C(F)(F)F)c1` gave a Formation of 71%. The value for `FC(F)(F)c1cccc(/C=N/Oc2ccccc2C(F)(F)F)c1` was 57%; that for `Fc1cc(F)cc(O/N=C/c2ccc(C(F)(F)F)cc2)c1` was 77%. As to `O=C(O)c1ccc(O/N=C/c2ccc(C(F)(F)F)cc2)cc1`, the Formation was 94%.

`Fc1cc(F)cc(/C=N/Oc2ccccc2)c1` gave a Formation of 95%. Next, `Fc1cc(F)cc(O/N=C/c2c(Cl)cccc2Cl)c1`: 24%; `O=C(O)c1ccc(O/N=C/c2cc(F)cc(F)c2)cc1`: 18%.
